Measured values taken from ChEMBL document CHEMBL1287655, “Structure-activity relationship studies of acridones as potential antipsoriatic agents. 2. Synthesis and antiproliferative activity of 10-substituted hydroxy-10H-acridin-9-ones against human keratinocyte growth” (Eur J Med Chem, 2010).

Key:
HaCaT [1] = test: Antiproliferative activity against human HaCaT cells assessed as dispersed cells after 48 hrs by phase-contrast microscopic analysis; format: functional, cell-based
Summary of the method: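 HaCaT keratinocytes (non-transformed human line) treated for 48 h, then dispersed cells counted by phase-contrast microscopy. Inhibition = (1 − test/control) × 100, from means of test (N = 3) versus control (N = 6–8). Significance by Student's t-test (P < 0.05). IC50 obtained by nonlinear regression.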

[2] = system: Radical scavenging activity; test: Antioxidant activity assessed as DPPH free radical scavenging activity; format: functional
Summary of the method: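 Cell-free DPPH radical interaction: compound effect on DPPH absorbance read at 520 nm. Percent interaction = (1 − test absorbance/control absorbance) × 100, from mean of N = 3 versus control N = 8. EC50 is the concentration giving 50% decrease in DPPH absorbance. NDGA and α-tocopherol served as positive controls.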

HaCaT [3] = test: Cytotoxicity against human HaCaT cells assessed as LDH release at 2 uM after 4 hrs by UV method; format: functional
Summary of the method: (§1)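 HaCaT cells exposed to test compound for 4 h at 37 °C. Extracellular LDH activity measured by UV method with pyruvate and NADH and reported in mU/mL (N = 3, SD < 10%). Vehicle control was 0.2% DMSO in culture medium. Brij 35 with ultrasound served as positive control. Significance versus vehicle at P < 0.05.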

HaCaT [4] = test: Cytotoxicity against human HaCaT cells assessed as LDH release at 2 uM after 4 hrs by UV method relative to control; format: functional; summary of the method: as §1

| EC50 [2] | Compound | IC50 (HaCaT [1]) | Activity (HaCaT [3]) | Activity (HaCaT [4]) |
| --- | --- | --- | --- | --- |
|  | COc1cc(O)c2c(=O)c3ccccc3n(C)c2c1 | > 50 µM |  |  |
|  | CCn1c2ccccc2c(=O)c2c(O)cc(O)cc21 | > 50 µM |  |  |
| > 500 µM | Cn1c2ccccc2c(=O)c2c(O)cc(O)cc21 | 0.6 µM | 74.3 mU/ml |  |
|  | Cn1c2ccccc2c(=O)c2c(O)cccc21 | > 50 µM |  |  |
|  | COc1cccc2c1c(=O)c1ccccc1n2C | > 50 µM |  |  |
|  | CCn1c2ccccc2c(=O)c2c(O)cccc21 | > 50 µM |  |  |
|  | CCCn1c2ccccc2c(=O)c2c(O)cccc21 | > 50 µM |  |  |
|  | CCCn1c2ccccc2c(=O)c2c(O)cc(O)cc21 | > 50 µM |  |  |
|  | Cn1c2ccccc2c(=O)c2ccccc21 | 38.9 µM |  |  |
|  | Cc1cccc2c1c(=O)c1c(O)cc(O)cc1n2C | > 50 µM |  |  |
| > 500 µM | COc1ccc(CCn2c3ccccc3c(=O)c3c(O)cccc32)cc1 | 6.3 µM | 74.6 mU/ml |  |
| > 500 µM | COc1ccc(CCn2c3ccccc3c(=O)c3c(O)cccc32)cc1OC | 7 µM |  |  |
|  | COc1cc(CCn2c3ccccc3c(=O)c3c(O)cccc32)cc(OC)c1OC | 45.5 µM |  |  |
|  | O=c1c2ccccc2n(CCCc2ccccc2)c2cccc(O)c12 | > 50 µM |  |  |
|  | O=c1c2ccccc2n(CCCCc2ccccc2)c2cccc(O)c12 | > 50 µM |  |  |
|  | CCOc1cc(O)c2c(=O)c3ccccc3n(CC)c2c1 | > 50 µM |  |  |
| > 500 µM | O=c1c2ccccc2n(Cc2ccccc2)c2cc(O)cc(O)c12 | 3.7 µM | 76.8 mU/ml |  |

| EC50 [2] | Compound | IC50 (HaCaT [1]) | Activity (HaCaT [3]) | Activity (HaCaT [4]) |
| --- | --- | --- | --- | --- |
|  | O=c1c2ccccc2n(Cc2ccccc2)c2cc(OCc3ccccc3)cc(O)c12 | > 50 µM |  |  |
|  | O=c1c2ccccc2n(CCCc2ccccc2)c2cc(O)cc(O)c12 | 40.5 µM |  |  |
| > 500 µM | COc1ccc(Cn2c3ccccc3c(=O)c3ccccc32)cc1OC | > 50 µM |  |  |
|  | CC(=O)CC(=O)n1c2ccccc2c(=O)c2ccccc21 | 27.8 µM |  |  |
| > 500 µM | CC(=O)CC(=O)n1c2ccccc2c(=O)c2c(O)cccc21 | 3.3 µM | 74 mU/ml |  |
| > 500 µM | O=c1c2ccccc2n(Cc2ccccc2)c2cccc(O)c12 | 2.5 µM | 74.9 mU/ml |  |
| > 500 µM | O=c1c2ccccc2n(Cc2ccccc2)c2cccc(OCc3ccccc3)c12 | 7.5 µM | 72.1 mU/ml |  |
|  | O=c1c2ccccc2n(Cc2ccccc2)c2ccc(Cc3ccccc3)c(O)c12 | 13 µM |  |  |
| > 500 µM | O=c1c2ccccc2n(Cc2ccc([N+](=O)[O-])cc2)c2cccc(O)c12 | 1.8 µM |  | 86.7 mU/ml |
|  | O=c1c2ccccc2n(CCc2ccccc2)c2cccc(O)c12 | 41.5 µM |  |  |
| > 500 µM | O=c1c2ccccc2n(CCc2ccc(O)cc2)c2cccc(O)c12 | 20.1 µM |  |  |
| > 500 µM | O=c1c2ccccc2[nH]c2cc(O)cc(O)c12 |  |  |  |
| > 500 µM | O=c1c2ccccc2[nH]c2cccc(O)c12 | > 50 µM |  |  |
|  | O=c1c2ccccc2n(Cc2ccccc2)c2ccccc12 | > 50 µM |  |  |
|  | O=c1c2ccccc2[nH]c2ccccc12 [ACRIDONE] | > 50 µM |  |  |
| 16.7 µM | O=C1c2c(O)cccc2Cc2cccc(O)c21 [ANTHRALIN] |  |  | 122.8 mU/ml |

| Compound | EC50 [2] | IC50 (HaCaT [1]) | Activity (HaCaT [3]) | Activity (HaCaT [4]) |
| --- | --- | --- | --- | --- |
| COc1cc2c(c3c1c(=O)c1ccccc1n3C)C=CC(C)(C)O2 [ACRONINE] | > 500 µM | 3.2 µM | 70.4 mU/ml |  |
